Data on ten compounds can be found in ChEMBL document CHEMBL1124110, “Synthesis and pharmacological evaluation of 5,6-exo-epoxy-7-oxabicyclo[2.2.1]heptane derivatives” (J Med Chem, 1988).

Holding throughout (type): functional
The subject of experiment [1] is Cavia porcellus. Put plainly: Percent inhibition of increase in pulmonary resistance was measured on arachidonic acid induced bronchoconstriction in the anesthetized guinea pig after 3 min. In short, it runs like this: (§1)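 Anesthetized guinea pigs received the test agent at 1 mg/kg iv. Arachidonic acid (0.5 mg/kg iv) injections were given as challenge. Rises in pulmonary resistance were recorded, and percent inhibition was scored at 3, 10 and 30 min. Values are mean ± SEM, n = 3–5 animals.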

The species named for another experiment is Homo sapiens. Put plainly: Inhibition of platelet aggregation induced by arachidonic acid(AA) in human platelet-rich plasma. The settings on record: read-out: I50. In short, it runs like this:
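Human platelet-rich plasma; aggregation triggered by arachidonic acid. Potency is expressed as the I50 (concentration giving 50% inhibition), reported as mean ± SEM or as mean ± range when n = 2.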

Experiment [2] concerns Cavia porcellus. The experiment in a line: Percent inhibition of increase in pulmonary resistance was measured on arachidonic acid induced bronchoconstriction in the anesthetized guinea pig after 30 min. In short, it runs like this: as §1
The test system of experiment [3] is Cavia porcellus. Put plainly: Percent inhibition of increase in pulmonary resistance was measured on arachidonic acid induced bronchoconstriction in the anesthetized guinea pig after 10 min. In short, it runs like this: as §1

As usually defined, the Inhibition is the share of the control response that was lost under treatment. On to `O=C(O)CCC/C=C\C[C@@H]1[C@H](CNNC(=O)Nc2ccccc2)[C@H]2CC[C@H]1O2`, for which the Inhibition in the experiment with Cavia porcellus [1] is 97%; in the experiment on Cavia porcellus [2], 96%; in the experiment with Cavia porcellus [3], 98%. Moreover, the IC50 in the experiment listed under Homo sapiens turned out to be 0.02 µM.
Regarding `O=C(O)COc1ccc(CCNS(=O)(=O)c2ccccc2)cc1` [SULOTROBAN], the Inhibition with Cavia porcellus [1] is on record as 89%; in the experiment on Cavia porcellus [2] it was 40%; with Cavia porcellus [3], 82%. In the experiment listed under Homo sapiens, the IC50 turned out to be 38.5 µM.
Taken in the same sequence, the figures for `CC1([C@H](O)/C=C/C2C(C/C=C\CCCC(=O)O)C3OC2C2OC32)CCCCC1` (some centres not stated) were 85%, 22%, 67% and 0.53 µM.
For the compound `O=C(O)CCC/C=C\CC1C(/C=C/[C@@H](O)CCc2ccccc2)C2OC1C1OC21` (some centres not stated), the IC50 in the experiment filed under Homo sapiens was 1.6 µM.
Take `CCCCC(C)(C)[C@H](O)/C=C/C1C(C/C=C\CCCC(=O)O)C2OC1C1OC21` (some centres not stated): the IC50 in the experiment listed under Homo sapiens was 2.2 µM.
Take `O=C(O)CCC/C=C\CC1C(/C=C/[C@@H](O)C2CCCCC2)C2OC1C1OC21` (some centres not stated): the IC50 in the experiment listed under Homo sapiens turned out to be 5.2 µM.
Consider `COc1ccc2c(c1)c(CC(=O)O)c(C)n2C(=O)c1ccc(Cl)cc1` [INDOMETHACIN], for which the IC50 in the experiment listed under Homo sapiens worked out at 6 µM.
`CCCCC[C@H](O)/C=C/C1C(C/C=C\CCCC(=O)O)C2OC1C1OC21` (some centres not stated): the IC50 in the experiment filed under Homo sapiens came to 15.3 µM.
In the case of `O=C(O)CCC/C=C\CC1C(/C=C/[C@@H](O)CCc2ccc(O)cc2)C2OC1C1OC21` (some centres not stated), the results for the Inhibition in the experiment on Cavia porcellus [1], in the experiment on Cavia porcellus [2] and with Cavia porcellus [3] were 90%, 46% and 83%, respectively. Besides, the IC50 in the experiment listed under Homo sapiens amounted to 0.27 µM.
In the case of `O=C(O)CCC/C=C\CC1C(/C=C/[C@H](O)C2CCCCC2)C2OC1C1OC21` (some centres not stated), the IC50 in the experiment listed under Homo sapiens is 17 µM.
